Results taken from publication PMC11954587 (JAC-Antimicrobial Resistance, 2025).
Entries after “also recorded” stand apart in the source; their conditions may differ. Like-named read-outs stand apart in the source and are kept apart here. Residues, ends and D or L forms follow the SMILES beside them.

Columns and labels:
[1] = tested on: multi-drug-resistant Gram-negative bacteria; format: in vivo, human; conditions: for Microbiology efficacy (TOC): test of cure visit, 14-days post treatment
Summary of the method: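 VAP was diagnosed by positive sputum culture of multi-drug-resistant Gram-negative bacteria plus clinical signs, laboratory tests and CT. Aerosol: 50 mg powder dissolved in 5 mL distilled water, given whole or split into two 25 mg doses, nebulized over 30 min by vibrating mesh device, combined with IV dosing. Outcomes were assessed at end of treatment and test of cure.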

[2] = cited from earlier work
[3] = tested on: epithelial cells; conditions: in vitro; cited from earlier work
[4] = patients with bloodstream infections; cited from earlier work
[5] = Adverse events in VAP patients during polymyxin B treatment; format: in vivo, human
[6] = tested on: K. pneumoniae; conditions: cited from earlier work
[7] = tested on: P. aeruginosa strains; conditions: animal model, cited from earlier work
[8] = aerosolized delivery of CMS; cited from earlier work
[9] = four patients during polymyxin B treatment

For `CC[C@H](C)CCCCC(=O)N[C@@H](CCN)C(=O)N[C@H](C(=O)N[C@@H](CCN)C(=O)N[C@H]1CCNC(=O)[C@H]([C@@H](C)O)NC(=O)[C@H](CCN)NC(=O)[C@H](CCN)NC(=O)[C@H](CC(C)C)NC(=O)[C@@H](Cc2ccccc2)NC(=O)[C@H](CCN)NC1=O)[C@@H](C)O` [polymyxin B] (HELM PEPTIDE1{[CC[C@H](C)CCCCC(=O)[*:2]].[Dab].T.[Dab].[Dab].[Dab].[dF].L.[Dab].[Dab].T}$PEPTIDE1,PEPTIDE1,5:R3-11:R2$$$V2.0), the “Clinical outcome (EOT and TOC)” value ([1]; Patient 1, CRKP VAP, inhalation 25 mg + intravenous 50 mg q12h, 5 d) was “improved”, the “Microbiology efficacy (TOC)” value ([1]; Patient 1, organism found) was “CRKP” and the “Microbiology efficacy (TOC)” value ([1]; Patient 2) was “negative”. For the same compound, the “Note (sputum culture during treatment)” value ([1]; Patient 3, inhalation 25 mg + intravenous 75 mg q12h) was “CRKP and CRPA were negative after treatment for 6 days, then Serratia marcescens and Chryseobacterium meningosepticum showed positive”, the “Microbiology efficacy (TOC)” value ([1]; Patient 3) was “CRKP and CRPA negative” and the “Clinical outcome (EOT and TOC)” value ([1]; Patient 4, CRE (E. cloacae) VAP, inhalation 25 mg + intravenous 75 mg q12h, 11 d) was “improved”. For the same compound, the “Microbiology efficacy (TOC)” value ([1]; Patient 4) was “negative”, the “clinical improvement or cure / alleviation of clinical symptoms (patients)” value ([1]; four VAP patients, aerosolized and intravenous polymyxin B) was “Three of the patients exhibited alleviation of clinical symptoms; also recorded: three of them reaching clinical improvement or cure” and the “bacterial eradication (patients)” value ([1]; four VAP patients, aerosolized and intravenous polymyxin B, sputum culture) was “All four patients achieved bacterial eradication”. For the same compound, the “cure and improved rates” value ([2]; aerosol doses of 50 mg twice a day, VAP patients) was 95%, the clinical outcome ([2]; inhaled polymyxin B, pneumonia patients) was “favourable clinical outcome of cure and improvement” and the “concentration that induced toxic metabolic response perturbations” value [3] was 1000 µM. For the same compound, the elimination half-life [4] was 12.5 ± 3.11 h, the Adverse events ([5]; Patient 1, inhalation 25 mg + intravenous 50 mg q12h, 5 d) was “none” and the Adverse events ([5]; Patient 2, inhalation 25 mg + intravenous 100 mg q12h, 5 d) was “none”. The Adverse events ([5]; Patient 3, inhalation 25 then 50 mg + intravenous 75 mg q12h, 12 d) was “hyperpigmentation”, the Adverse events ([5]; Patient 4, inhalation 25 mg + intravenous 75 mg q12h, 11 d) was “hyperpigmentation” and the nephrotoxicity [5, 9] was “No cases of nephrotoxicity”. The neurotoxicity [5, 9] was “no reports of neurotoxicity”, the “hyperpigmentation (number of patients)” value ([5]; of four patients) was “two patients” and the “chest CT imaging” value ([5]; patients, combined aerosol and intravenous treatment) was “recovery of chest CT imaging”. For the same compound, the “eradication rate of K. pneumoniae” value ([6]; aerosol 50 mg twice a day (with intravenous), P < 0.003) was 92.1%, the “eradication rate of K. pneumoniae” value ([6]; intravenous treatment alone) was 70.1% and the “maximum ELF concentrations” value ([7]; aerosolized) was 184.0 ± 35.1 mg/L. The lung histopathology ([7]; at maximum ELF concentrations 184.0 ± 35.1 mg/L) was “reduced lung inflammation and preserved lung epithelial integrity”.
In the case of colistimethate [CMS], the “rate of clinical cure (OR)” value [8] is listed as 1.61 and the “rate of microbiological eradication (OR)” value [8] is listed as 1.37.
